Bioassay records deposited in PubChem BioAssay by Sanford-Burnham Center for Chemical Genomics.
mIAP block: inhibitors of mouse IAP, primary screen, biochemical, luminescence, uHTS; intestinal alkaline phosphatase [Mus musculus]; purified mouse IAP, CDP-Star luminescence, 30 min; inhibition, % at 10 µM; 330,000 tested, 0.2% active;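 active means inhibition of at least 40% at 10 µM in the primary screen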;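 further: plate controls were DMSO with enzyme for no effect and no enzyme wells for full effect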
mIAP activ: activators of mouse IAP, primary screen, biochemical, luminescence, uHTS; activation factor at 10 µM; intestinal alkaline phosphatase [Mus musculus]; 330,000 tested, 0.24% active; muIAP, CDP-Star luminescence, 30 min; active compounds read high; 1 = vehicle-only enzyme signal, 0 = enzyme-free wells;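 active means activation factor of at least 2 at 20 µM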
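System: Mouse IAP enzyme | Also added: CDP-Star substrate | Dosing: Compounds dispensed in DMSO | Schedule: 30 min enzyme-substrate-compound incubation at room temperature | Technique: Chemiluminescence readout | Control set: DMSO-only wells and no-enzyme negative control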
bIAP inh: bovine intestinal alkaline phosphatase inhibitors, primary screen, selectivity assay for TNAP inhibitor project, biochemical, bovine IAP, CDP-star luminescence; inhibition, % at 20 µM; alkaline phosphatase, intestinal [Bos taurus]; purified bovine IAP, 30 min; 190,000 tested, under 10 active;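 active means over 50% inhibition of intestinal alkaline phosphatase at 20 µM in the single-dose screen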
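System: Purified bovine intestinal alkaline phosphatase (IAP) enzyme | Input: IAP diluted 1/65,000,000 in the well | Also added: CDP-star chemiluminescent phosphatase substrate, 30 µM final | Dosing: 20 µM single dose | Times: Enzyme reaction for 30 min at room temperature | Detection: Luminescence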
bIAP act: bovine intestinal alkaline phosphatase activators, primary screen, biochemical, bovine IAP, CDP-star luminescence. alkaline phosphatase, intestinal [Bos taurus]. purified bovine IAP, 30 min; active compounds read high; fold of DMSO-control signal, blank-subtracted. activation factor at 20 µM. 200,000 tested, 0.17% active. AID 1016, 2008;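 active means activation factor of 2 or more at 20 µM, a signal rise over negative controls twice the positive control's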
hIAP block: human IAP inhibitors, primary screen, biochemical, luminescence, uHTS; Intestinal-type alkaline phosphatase (Homo sapiens), P09923; purified IAP, CDP-Star luminescence, 30 min; inhibition, % at 10 µM; 330,000 tested, 0.12% active; AID 2544, 2010;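 active means inhibition reaching a set limit with compound at 10 µM in the primary screen, cut at about 35% in these data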;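 further: plate controls were DMSO wells with enzyme for no effect and no-enzyme buffer wells for full effect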
Target sequence (P09923 whole entry, looked up): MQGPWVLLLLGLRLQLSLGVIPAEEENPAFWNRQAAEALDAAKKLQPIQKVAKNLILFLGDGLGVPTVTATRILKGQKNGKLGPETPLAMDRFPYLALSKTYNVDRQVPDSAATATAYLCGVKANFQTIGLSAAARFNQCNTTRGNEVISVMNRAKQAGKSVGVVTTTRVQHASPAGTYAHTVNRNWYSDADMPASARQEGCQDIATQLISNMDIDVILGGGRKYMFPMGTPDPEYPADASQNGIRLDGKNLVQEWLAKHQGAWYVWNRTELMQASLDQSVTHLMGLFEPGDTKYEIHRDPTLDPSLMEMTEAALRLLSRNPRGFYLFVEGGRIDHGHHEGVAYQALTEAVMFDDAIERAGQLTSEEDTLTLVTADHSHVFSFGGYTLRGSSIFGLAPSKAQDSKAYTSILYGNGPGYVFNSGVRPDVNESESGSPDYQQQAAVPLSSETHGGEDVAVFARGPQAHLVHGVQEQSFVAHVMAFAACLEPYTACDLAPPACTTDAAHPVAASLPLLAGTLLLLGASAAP
hIAP act: human IAP activators, primary screen, biochemical, luminescence, uHTS. Intestinal-type alkaline phosphatase (Homo sapiens), P09923. purified human IAP, CDP-Star luminescence, 30 min; active compounds read high; 1 = vehicle-only enzyme, 0 = enzyme-free background. activation factor at 10 µM. 330,000 tested, 0.16% active. AID 2524, 2010;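 active means activation factor of the enzyme at least 2-fold when tested at 20 µM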
hIAP act confirm: human IAP activators, confirmation, biochemical, luminescence, single concentration, uHTS hits; activation (%Activity, negative = activation), % at 8.3 µM; purified IAP, CDP-Star luminescence, 30 min; active compounds read low; AID 434926, 2010; shares compounds with hIAP act; 880 tested, 10% active;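 active means at least twofold enzyme activation in any of six single-dose repeats, which the averaged readout prints as negative percent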
Numbers without * were called inactive; . = no result given. Rows were chosen to be rich in hits. Some 0.79% of all compounds tested hit in one or more screens of this group.

SMILES	mIAP block	mIAP activ	bIAP inh	bIAP act	hIAP block	hIAP act	hIAP act confirm
CC(=O)NC(C)c1nc2ccccc2n1CC(=O)NC(C)CCc1ccccc1 (stereo unspecified)	8	0.92	-31	1.3	3	0.97	.
Cc1cc(C)cc(SCc2noc(C(=O)NCC3CCCO3)c2C(=O)O)c1 (stereo unspecified)	-2	1	6	0.9	-5	1.1	.
Cc1ccc(S(=O)(=O)NNC(=O)C(=O)NNc2ccccn2)cc1	14	0.86	-64	1.6	-209	3.1*	-22
Cc1ccc(NC(=S)NC(NC(=O)c2ccco2)C(Cl)(Cl)Cl)cc1 (stereo unspecified)	-99	2	1	1	-10	1.1	.
COc1cccc(/C=N/NC(=O)CNC(=O)c2ccncc2)c1O	5	0.95	.	.	-116	2.2*	-42
CCCCNC(=S)Nc1ccc(Cl)cc1	-20	1.2	6	0.9	10	0.9	.
Cc1ccc(O)c(N/C=C/C(=O)c2ccc(F)cc2)c1	6	0.94	.	.	-185	2.8*	-120*
COc1ccc(NC(=O)/C(C#N)=C\c2ccc(N3CCOCC3)o2)cc1	20	0.8	40	0.6	39*	0.61	2
Cc1cc(N/N=C/c2ccncc2)c([N+](=O)[O-])cc1[N+](=O)[O-]	13	0.87	.	.	0	1	.
Cc1nn(C(=O)CCC(=O)NCCc2ccccc2)c2ccccc12	4	0.95	.	.	13	0.87	.
CC1CCC2(CC1)OCC1(CCC3(COC4(CCC(C)CC4)OC3)C1=O)CO2 (stereo unspecified)	-6	1.1	-12	1.1	11	0.89	.
COc1cc(/C=C2\N=C3CCCCCN3C2=O)ccc1O	24	0.76	.	0.3	-7	1.1	.
COc1ccc(CNS(=O)(=O)c2cccc(S(=O)(=O)N3CCOCC3)c2)cc1	0	1	10	0.9	36*	0.65	-40
Cc1ccc2nc(CCCc3nc4ccc(C)cc4[nH]3)[nH]c2c1	-24	1.2	.	.	-171	2.7*	-60
COc1cc(C2c3c(-c4ccccc4O)n[nH]c3C(=O)N2Cc2ccco2)cc(OC)c1OC (stereo unspecified)	6	0.94	.	.	-92	1.9	.
CC(=O)n1cc(N(C(=O)CCl)c2ccc([N+](=O)[O-])cc2)c2ccccc21	5	0.95	.	.	-12	1.1	.
CC(C)=CCc1c(O)ccc(C2COc3c(CC=C(C)C)c(O)cc(O)c3C2=O)c1O (stereo unspecified)	14	0.86	.	.	-11	1.1	.
O=C1CC(c2ccccc2F)c2cc3c(cc2N1)CCC3 (stereo unspecified)	-16	1.2	3	1	-220	3.2*	-11
O=C(CCCC(=O)N/N=C\c1ccccn1)N/N=C\c1ccccn1	-4	1	-6	1.1	-102	2*	2
O=C(CSc1nnc(CCc2nc3ccccc3[nH]2)n1-c1ccccc1)NCc1ccccc1	-6	1.1	-12	1.1	-45	1.4	.
COc1ccc(O)c(/C=N/NC(=S)NCCc2ccccc2)c1	9	0.91	.	.	-107	2.1*	-91*
CCOC(=O)c1ccccc1NC(=O)COC(=O)CN1C(=O)NC2(CCCC2)C1=O	-8	1.1	.	.	-34	1.3	.
COc1ccc(O)c(/C=N/NC(=O)c2cccc(N3CCCC3=O)c2)c1	-10	1.1	.	.	-105	2*	-1
O=C(NC(=S)NNC(=O)c1ccccc1O)c1ccc(F)cc1	31	0.69	.	.	-108	2.1*	62
COc1ccc(OC)c(NC(=O)c2cc(-c3ccc(C)cc3O)n[nH]2)c1	-4	1	-37	1.4	-116	2.2*	-36
SMILES	mIAP block	mIAP activ	bIAP inh	bIAP act	hIAP block	hIAP act	hIAP act confirm
O=C(CSc1nnc(-c2ccco2)o1)c1ccc(F)c(F)c1	12	0.88	28	0.7	8	0.92	.
Cc1ccc(NS(=O)(=O)c2ccc(-c3cnc(C4CC4)o3)cc2)cc1	1	0.99	.	.	37*	0.63	-5
C=CCNC(=S)NNC(=O)c1ccco1	10	0.9	-26	1.3	-37	1.4	.
COc1cccc(/C=N/NC(=O)c2ccc(=O)[nH]n2)c1O	11	0.89	.	.	-144	2.4*	2
Cc1ccc(-n2c(Cc3ccccc3)nnc2SCC(=O)NNC(=O)Cc2ccccc2)cc1	1	0.99	-57	1.6	-100	2*	-1
CN(C)c1ccc(N=Nc2cccc(F)c2)cc1	12	0.88	.	.	5	0.95	.
CCOCc1c(C(=O)NCc2ccccc2CN2CCCC2)oc2ccccc12	-15	1.2	.	.	0	1	.
CC(N=Cc1cc([N+](=O)[O-])ccc1O)c1ccccc1 (stereo unspecified)	-2	1	8	0.9	-10	1.1	.
CCOC(=O)/C=C/[C@H]1CC(c2ccccc2)(c2ccccc2)CO1	8	0.92	.	.	5	0.95	.
COc1cccc(CNC(=O)CCC2CCCN(C(=O)c3cccnc3SC)C2)c1 (stereo unspecified)	-1	1	.	.	-10	1.1	.
CC(C)CC(=O)NC(=S)NNC(=O)c1ccc(NC(=O)C2CCCCC2)cc1	-8	1.1	-36	1.4	-126	2.3*	62
COC(=O)CCC(=O)Nc1ccc2oc3c(c2c1)CCCC3	11	0.89	.	.	42*	0.58	-39
CCc1ccc(N=C2N=C(N)c3ccccc32)cc1	4	0.96	8	0.9	38*	0.62	21
CC(=O)c1n[nH]nc1Nc1nc(C)cc(C)n1	-8	1.1	35	0.7	-123	2.2*	0
Cc1cnc(C(=O)NNC(=O)c2ccc(Br)cc2)cn1	14	0.86	.	.	-122	2.2*	-38
O=C(NNC(=O)c1ccc(Br)o1)c1csc(N2CCOCC2)n1	11	0.89	.	.	-115	2.2*	10
CC1Cc2ccccc2N1C(=O)c1cc2cccnc2n(C)c1=O (stereo unspecified)	-1	1	.	.	20	0.8	.
Cc1cccc(C(=O)NCC(=O)OCC(=O)c2ccc(Cl)s2)c1	5	0.95	.	.	4	0.96	.
CCOc1ccc(CC(=O)Nc2c3c(nn2C(C)(C)C)CS(=O)(=O)C3)cc1	-1	1	.	.	10	0.9	.
Brc1cccc(C2Nc3cccc4cccc(c34)N2)c1	12	0.88	.	.	22	0.78	.
